In the library only some 27% were active in any assay of this set; here they are far more common.
CYP2C9 inhib: inhibitors of human CYP2C9 | inhibition, % at 5 µM | CYP2C9 Supersomes, luciferin-H conversion, luminescence | P11712 | hit rate 20% among 96,000 | AID 777;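 active = blocking of liver enzyme CYP2C9 beyond about 50% at 5 µM, limit read from the data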
Target sequence (P11712 whole entry, looked up): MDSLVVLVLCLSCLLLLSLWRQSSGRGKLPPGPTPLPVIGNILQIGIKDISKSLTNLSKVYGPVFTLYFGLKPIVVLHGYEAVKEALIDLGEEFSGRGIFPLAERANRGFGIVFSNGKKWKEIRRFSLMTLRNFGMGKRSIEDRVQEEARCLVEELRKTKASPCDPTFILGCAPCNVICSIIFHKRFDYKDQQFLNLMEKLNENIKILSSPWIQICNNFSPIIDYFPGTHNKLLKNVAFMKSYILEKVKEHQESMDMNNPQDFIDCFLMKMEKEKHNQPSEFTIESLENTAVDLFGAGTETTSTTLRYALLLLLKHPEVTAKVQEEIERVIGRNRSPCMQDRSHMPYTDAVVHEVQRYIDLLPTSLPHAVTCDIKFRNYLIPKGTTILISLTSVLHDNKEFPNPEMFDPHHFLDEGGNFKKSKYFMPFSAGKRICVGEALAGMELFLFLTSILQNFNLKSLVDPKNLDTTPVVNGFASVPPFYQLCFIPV
CYP2C19 inh: blocks human cytochrome P450 2C19 | hit rate 21% among 96,000 | CYP2C19 Supersomes, luciferin-H EGE luminescence, 30 min | inhibition, % at 5 µM | P33261;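 active = CYP2C19 inhibition above a set limit at 5 µM in the primary screen, cut at about 50% in these data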;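 also: plate controls were negative control wells for no effect and 2.5 mM tranylcypromine positive control for full effect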
Cav3 T inh: human Cav3.2 channel inhibition, primary screen. Cav3.2-expressing cells, Fluo-4 calcium fluorescence FDSS; stronger effect = lower value. O95180. AID 449739. hit rate 4% among 100,000. B-score at 10 µM;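 active = single-dose well whose peak fluorescence ratio is a statistical outlier from its plate by either plate-standardised score or position-corrected B-score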
CYP2C19 act: cytochrome P450 2C19 (human) activation; 96,000 tested, under 10 active; activation factor at 5 µM; P33261; recombinant CYP2C19, luciferin-H EGE luminescence; stronger effect = higher value; 0 = fully inhibited enzyme, 1 = untreated enzyme;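 active = activation factor of at least 2 at 5 µM in the primary screen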;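 also: 0 = wells with 2.5 mM tranylcypromine and 1 = vehicle-only wells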
Rev-RRE block: HIV Rev-RRE protein-RNA interaction inhibition | P05866 | Rev peptide-RRE RNA binding, FRET | inhibition, % at 8 µM | hit rate 0.79% among 97,000 | AID 704;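 active = inhibition above the screen-wide mean plus 3 SD, cut at about 35% in these data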;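 also: 0% = median DMSO wells and 100% = median Neomycin B control wells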
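System: Cy5-labelled duplex RRE RNA binding fluorescein-labelled HIV Rev peptide; Signal: fluorescein-to-Cy5 FRET, 480 nm excitation; Also added: labelled Rev peptide; Compound: one concentration, 8 µM nominal; Buffer or medium: HEPES pH 7.5 salt buffer with EDTA; Read-out: % inhibition of FRET ratio versus controls; Schedule: 5 min preincubation and 15 min binding, 25 °C.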
CYP2C9 activ: activators of human CYP2C9. hit rate 1.4% among 96,000. P11712. recombinant CYP2C9, luciferin-H conversion, luminescence; stronger effect = higher value; factor 1 = untreated enzyme, 0 = blocked. activation factor at 5 µM;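 active = activation factor of 2 or more for CYP2C9 at a 5 µM dose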;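 also: 0 = sulfaphenazole-blocked wells and 1 = vehicle-only wells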
An asterisk follows results filed as active; [ ] = another dose, or the depositor's remark.

Cc1ccc(S(=O)(=O)Nc2ccc3nc(C)sc3c2)cc1 was read as CYP2C9 inhib 79*, CYP2C19 inh 23, Cav3 T inh -1.4, CYP2C19 act 0.8, Rev-RRE block 8 and CYP2C9 activ 0.2.
`COC(=O)C1=C(C(=O)OC)[C@@H]2Nc3ccccc3[C@@]23C[C@@H](C(=O)OC)N=C3N1` gave Cav3 T inh 1.9.
Cc1ccc(NC(=O)C2CCN(S(=O)(=O)c3c(C)n[nH]c3C)CC2)nc1 was read as CYP2C9 inhib -38, CYP2C19 inh -6, Cav3 T inh 0.14, CYP2C19 act 1.1, Rev-RRE block 6 and CYP2C9 activ 1.4.
`CCOc1cc(CNc2ccc3c(c2)OCCO3)cc(Br)c1OCC(N)=O` gave CYP2C9 inhib 86*, CYP2C19 inh 53*, Cav3 T inh 0.39, CYP2C19 act 0.5, Rev-RRE block -3 and CYP2C9 activ 0.1.
Screening CC1(c2nnc(-c3ccc(F)cc3)o2)CC(c2ccccc2)=NO1 (configuration not stated) returned Cav3 T inh -0.8.
Screening Cc1cc(NC(=O)COC(=O)c2n[nH]c3ccccc23)no1 returned CYP2C9 inhib 10, CYP2C19 inh 18, Cav3 T inh -0.82, CYP2C19 act 0.8, Rev-RRE block -2 and CYP2C9 activ 0.9.
CN(C)CCNc1oc(COc2cccc(Cl)c2)nc1C#N was read as CYP2C9 inhib -28, CYP2C19 inh -12, Cav3 T inh 0.028, CYP2C19 act 1.1, Rev-RRE block 2 and CYP2C9 activ 1.3.
Screening CCCn1c(NCc2cccs2)nc2ccccc21 returned CYP2C9 inhib -6, CYP2C19 inh 7, Cav3 T inh -0.21, CYP2C19 act 0.9, Rev-RRE block 4 and CYP2C9 activ 1.1.
For CC1(C)CC(=O)c2c(O)cc(OCc3ccc(Br)cc3)cc2O1 the results were CYP2C9 inhib 85*, CYP2C19 inh 61*, Cav3 T inh -1, CYP2C19 act 0.4, Rev-RRE block 20 and CYP2C9 activ 0.2.
For CC(C)Oc1cc(NC(=O)CS(=O)CC(=O)Nc2cccc(C(F)(F)F)c2)c(Cl)cc1Cl (configuration not stated) the results were CYP2C9 inhib 8, CYP2C19 inh 10, Cav3 T inh -3.8*, CYP2C19 act 0.9, Rev-RRE block 10 and CYP2C9 activ 0.9.
Cc1cc2cc(C(c3nnnn3C3CCCC3)N(Cc3cccnc3)Cc3ccco3)c(=O)[nH]c2cc1C (configuration not stated) was read as CYP2C9 inhib 60*, CYP2C19 inh 60*, Cav3 T inh -3.3, CYP2C19 act 0.4, Rev-RRE block 5 and CYP2C9 activ 0.4.
Screening C/C=C/C=C/C(=O)N1CC[C@]23c4ccccc4N[C@H]4N(C)c5cccc6c5[C@]42CCN([C@H]6C2OC2(C)C)[C@H]13 (some centres not stated) returned Cav3 T inh -4.5*.
`CCSC1=C(C#N)C(c2ccccc2C)CC(=O)N1` (configuration not stated) gave CYP2C9 inhib 8, CYP2C19 inh 22, Cav3 T inh 0.75, CYP2C19 act 0.8 and CYP2C9 activ 0.9.
Screening COc1cc(CCCN2C(=O)C(=O)NC[C@@H]2C(C)O)cc(OC)c1OC (some centres not stated) returned Cav3 T inh 0.81.
`CCc1ccccc1NC(=O)CN(C)Cc1nc(N)nc(Nc2ccccc2C)n1` gave CYP2C9 inhib 30, CYP2C19 inh 68*, CYP2C19 act 0.3, Rev-RRE block 2 and CYP2C9 activ 0.7.

High-throughput results deposited in PubChem by several laboratories.
